From PubChem BioAssay AID638 (SRMLSC, 2007) come the findings set out here.

Among all 1,300 compounds or so, about 65 (5%) were called active. Not all results are given here. Potency and affinity values are given separately. A number with no mark means an inactive call.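 The calls were made as follows: active = growth inhibition reaching a set limit at one or more tested doses; inactive = the rest.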

This test is described as follows: growth inhibition of wild-type E. coli, dose response, BW25113 wild type, OD615 (AID 638). Conditions: at 100 µM (top of the series) unless noted. The essentials: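 assay system = wild-type Escherichia coli strain BW25113 growth | medium = Kanamycin-supplemented LB broth | measured by = optical density (absorbance) at 615 nm | timing = bacterial exposure to compound 20 h at 37 °C | doses = compound concentration series | measure = IC50 from 4-parameter logistic, bounds fixed 0–100% | controls = chloramphenicol 30 µM control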
As to `O=c1[nH]c(=O)n(C2CCCCCC2)c(O)c1C=NCc1ccc(F)cc1`, the growth inhibition was -0.14%.
Next, `Cc1ccc(OCc2nc(C#N)c(N3CCN(Cc4ccccc4)CC3)o2)cc1`: -9.19%.
Next, `Cc1ccc(-n2c(=O)[nH]cc(C(=O)Nc3ccc4c(c3)OCCO4)c2=O)cc1C`: -5.27%; `O=C(Nc1ccc2nc(-c3cccs3)[nH]c2c1)c1ccco1`: 15%; `CCOC(=O)c1cnc(-n2nc(C)cc2C)nc1NC1CCCCC1`: -4.22%.
On to `O=C(NCc1ccco1)C(c1cccs1)N(C(=O)C1COc2ccccc2O1)c1cccc(O)c1` (configuration not stated), for which the growth inhibition was 1.03%.
`Cc1cc(-c2ccco2)c(C#N)c2nc3ccccc3n12`: the growth inhibition was -4.65%.
Next, `COc1ccc(C)cc1NC(=O)CSc1nnc(COc2ccccc2)n1Cc1ccco1`: 0.64%; `CC1=C(C(=O)OCC(C)C)C(c2cc3c(cc2Br)OCO3)NC(=O)N1C` (configuration not stated): 12.5%; `CCc1ccc2[nH]c(=O)c(C(c3nnnn3CCOC)N3CCN(c4ccc(F)cc4)CC3)cc2c1` (configuration not stated): -0.14%.
Regarding `N#Cc1c(NC(=O)c2ccc(Br)o2)n(-c2ccccc2)c2nc3ccccc3nc12`, the growth inhibition is -13.4%.
`CCOC(=O)N1CCN(C(=O)COc2ccc(S(=O)(=O)Nc3ccc(OCC)cc3)cc2)CC1`: the growth inhibition was 3.01%.
Regarding `CN(C)c1ccc(/C=N/n2ncc3ccccc32)cc1`, the growth inhibition is -3.99%.
With `COc1ccc(-c2cc3nc4c(c(N5CCC6(CC5)OCCO6)n3n2)CCCC4)cc1`, the growth inhibition is 0.64%.
With `COC(=O)c1ccccc1NC(=O)N1c2ccccc2CC1C` (configuration not stated), the growth inhibition is 3.49%.
Take `Cc1ccc(C2c3c(-c4ccccc4O)n[nH]c3C(=O)N2Cc2ccncc2)cc1` (configuration not stated): the growth inhibition was -4.25%.
Consider `CCCCCOC(=O)c1ccc(NC(=O)c2ccco2)cc1`, for which the growth inhibition is -0.06%.
On to `CCOc1ccc(NS(=O)(=O)c2ccc(SC)cc2)cc1`, for which the growth inhibition is 11.9%.
As to `COc1nc(N(c2ccccc2)c2ccccc2)nc(-n2ccnc2)n1`, the growth inhibition is 12.7%.
As to `O=C(Nc1ccccc1N1CCCCC1)c1cccs1`, the growth inhibition was 1.03%.
Regarding `O=C(NCc1ccco1)c1cc2sccc2n1Cc1ccccc1`, the growth inhibition was -6.37%.
Consider `C=C(C)COc1ccc(-c2n[nH]c(C)c2-c2ccccc2)c(O)c1`, for which the growth inhibition was 20.5% (active).
On to `CCOC(=O)c1c(-c2cccs2)csc1NC(=O)CN1CC(C)OC(C)C1` (configuration not stated), for which the growth inhibition was -7.6%.
Next, `CC(OC(=O)c1ccccc1NCc1ccco1)C(=O)Nc1ncc(Cl)cc1Cl` (configuration not stated): 11.2%; `O=C(CS(=O)(=O)c1ccccc1)Nc1nc(-c2ccccc2)cs1`: 7.34%; `C=CCn1c(NC(C)c2cc(Cl)ccc2O)nc2ccccc21` (configuration not stated): 13.7%.
Turning to `CCCCn1c(NC(=O)c2ccccc2)c(C#N)c2nc3ccccc3nc21`, the growth inhibition was -8.7%.
